Experimental data from article PMC5651361 (Alzheimer's & Dementia : Translational Research & Clinical …, 2016).
“And” between values parts separate entries of the source, which are not always exact repeats. Equal entries are not always repeated. Where two headings read alike, the source gives them in different places.

Legend:
tau = details: 2-week treatment, ventral horn spinal motoneurons and hippocampal CA3 mossy fibers, tau × amyloid precursor protein mice; cited from earlier work
pSer9-GSK3β [1] = details: Tg2576 (APP) AD-transgenic mice; cited from earlier work
pSer9-GSK3β [2] = details: cortex of CD1 mice; cited from earlier work
cystatin F = experiment: Hippocampal mRNA expression, quantitative real-time RT-PCR; format: in vivo, mouse; details: 6 months in diet, hippocampus, THY-Tau22
rats = details: object recognition test, acute treatment; cited from earlier work
[3] = test system: AT8 (pSer199/202-Thr205) tau; experiment: AT8 immunostaining, quantitative image analysis; format: in vivo, mouse; details: 6 months, cortex
Procedure, shortened: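 Male THY-Tau22 mice received the test compound in diet (0.0002%, 0.002% or 0.02%) for 6 months from age 2 months. Hemibrains were immersion-postfixed 7 days at 4°C in 4% formaldehyde, and 20 μm serial sagittal cryostat sections were cut. AT8 immunostaining was quantified by virtual-slide scanning image analysis as mean positive cell bodies count. Dunnett tests were run on log-transformed data, n = 9 mice/group.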

[4] = test system: histamine H3-receptor (H3R); details: compared with ABT-239; cited from earlier work
tau protein = format: in vivo, mouse; details: for change in tau phosphorylation at Ser199/202-Thr205 (AT8 signal): 6 months in diet, not significant
Procedure, shortened: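 Cortex or hippocampus from THY-Tau22 mice given diet dosing for 6 months was homogenized in RIPA buffer (pH 7.5) with protease inhibitors, 1 μM okadaic acid and 100 mM NaF, then centrifuged at 16,000g for 10 min at 4°C. Protein (5 or 20 μg) was run on 4–12% Bis-Tris gels, transferred to PVDF and blocked in 5% milk. Primary antibodies were applied overnight at 4°C. Values are relative, n = 7–9/group.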

Ser9-GSK3β = experiment: Western blot of Ser9-GSK3β in hippocampus; format: in vivo, mouse; details: 2-week treatment, 0.002% and 0.02% in drinking water, THY-Tau22 mice
mice = details: object recognition test, acute treatment; cited from earlier work
[5] = Plasma and brain exposure after 5-month repeated oral; format: in vivo, mouse; details: for Brain/plasma AUC(0–24 h) ratio / AUC(0–24 h) / Cmax/Cmin ratio / Cmin / Cmax: 5 months; for 0.002%/0.00067% AUC(0–24 h) ratio: 5 months in diet
Procedure, shortened: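 Male WT mice received the test compound in diet (0.00067% or 0.002%) for 5 months. Blood was taken from the mandibular vein of awake mice into lithium heparin and centrifuged at 1500–2000g for 10 min at 4°C; plasma was stored at −80°C. Pons/cerebellum was dissected. Samples spanned 24 h; analytes were acetonitrile-precipitated and measured by LC-MS/MS.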

THY-Tau22 mice = experiment: Shape and spatial object recognition test; format: in vivo, mouse; details: for recognition index, shape episodic memory: Fig. 2A; for recognition index, shape episodic memory / recognition index, spatial episodic memory: means ± SEM; for recognition index, spatial episodic memory: Fig. 2B
Procedure, shortened: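 Individually housed male THY-Tau22 and WT littermates (enriched environment, reverse light/dark cycle) received diet dosing from age 2 months for 4 or 6 months. Object recognition used a 59 × 59 × 30 cm PVC open field (black walls, white floor) with an overhead camera. Washout groups were tested for shape at 10 d and spatial memory at 17 d after cessation. Recognition index is reported as mean ± SEM.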

neurofibrillary tangles = experiment: Neurofibrillary tangles, Gallyas silver staining; format: in vivo, mouse; details: 6 months
MIP-1α = experiment: Hippocampal mRNA expression, quantitative real-time RT-PCR; format: in vivo, mouse; details: 6 months, hippocampus
GFAP = experiment: as above; format: in vivo, mouse; details: 6 months in diet, hippocampus, THY-Tau22
APPxPS1 transgenic mice = experiment: Object recognition test in APPxPS1 transgenic mice; format: in vivo, mouse; details: data not shown

C[C@@H]1CCCN1CCc1cc2cc(-c3ccc(C#N)cc3)ccc2o1 [ABT-239]
tau hyperphosphorylation (AT8 site) (tau): decreases tau hyperphosphorylation | reduction in hippocampal pSer9-GSK3β levels (pSer9-GSK3β [1]): reversed the reduction | levels of pSer9-GSK3β (inactive form of GSK3β) (pSer9-GSK3β [2]): increased the levels

CN1CCCC1CCNS(=O)(=O)c1ccc2c(c1)CN(CC1CCCCC1)CC2 (centres unmarked) [SAR110894]
expression of cystatin F (cystatin F): no effect | scopolamine-induced memory deficits (rats): prevented the occurrence | decrease in number of AT8-positive neuronal cell bodies ([3]; 0.002% in diet, THY-Tau22, P = .0010): 47% | intensity of AT8 immunostaining within neuronal cell bodies and fibers ([3]; 0.002% in diet, data not shown): marked decrease | decrease in number of AT8-positive neuronal cell bodies ([3]; 0.02% in diet, THY-Tau22, P = .0250): 32% | affinity and selectivity for H3R [4]: higher affinity and selectivity than ABT-239 | change in tau phosphorylation at pSer214 (tau protein; 0.002% in diet, 6 months, cortex, P = .0052): −35% | change in tau phosphorylation at pSer422 (tau protein; 0.002% in diet, 6 months, cortex, no effect, P = .3019): −20% | change in tau phosphorylation at pThr181 (AT270 signal) (tau protein; 0.002% in diet, 6 months, cortex, no effect, P = .4830): −16% | change in AD2 signal (tau protein; 0.002% in diet, 6 months, cortex, second independent Western blot evaluation, P = .0191, Fig. 4F): −37% | change in AD2 signal (tau protein; 0.002% in diet, 6 months, cortex, trend, P = .2766, Fig. 4B): −57% | change in total tau (Tau5 signal) (tau protein; 0.002% in diet, 6 months, cortex, unchanged, P = .0950): −17% | change in tau phosphorylation at residues 396/404 (AD2 signal) (tau protein; 0.002% in diet, 6 months, hippocampus, THY-Tau22, P = .0291): −37% | tau hyperphosphorylation (AD2 or AT8) (tau protein; 2-week treatment, 0.002% and 0.02% in drinking water, hippocampus, 5- to 6-month-old THY-Tau22 mice): no effect | change in tau phosphorylation at Ser199/202-Thr205 (AT8 signal) (tau protein; cortex, P = .8054, Fig. 4E): −29% | change in tau phosphorylation at Ser199/202-Thr205 (AT8 signal) (tau protein; hippocampus, P = .5560, Fig. 4D): −22% | tau hyperphosphorylation (AD2 or AT8 epitopes) (tau protein; acute administration 3 and 10 mg/kg orally, cingulate cortex, 3-month-old THY-Tau22 mice, data not shown): no effect | level of Ser9-GSK3β (inactive form of GSK3β) (Ser9-GSK3β): no effect | memory deficits induced by infusion of Aβ(25–35) (mice): decreased the memory deficits | Brain/plasma AUC(0–24 h) ratio ([5]; 0.00067% in diet): 3.5 | AUC(0–24 h) ([5]; 0.00067% in diet, brain): 110 ng·h/g | AUC(0–24 h) ([5]; 0.00067% in diet, plasma): 31 ng·h/mL | Cmax/Cmin ratio ([5]; 0.00067% in diet, plasma): 1.4 | Cmin ([5]; 0.00067% in diet, plasma): 1.26 ng/mL and 4.83 nM | Cmax/Cmin ratio ([5]; 0.00067% in diet, pons/cerebellum): 1.5 | Brain/plasma AUC(0–24 h) ratio ([5]; 0.002% in diet): 3.5 | AUC(0–24 h) ([5]; 0.002% in diet, brain): 390 ng·h/g | AUC(0–24 h) ([5]; 0.002% in diet, plasma): 110 ng·h/mL | Cmax ([5]; 0.002% in diet, plasma): 24.8 nM | Cmax/Cmin ratio ([5]; 0.002% in diet, plasma): 2.7 | Cmin ([5]; 0.002% in diet, plasma): 2.44 ng/mL and 9.35 nM | Cmax ([5]; 0.002% in diet, plasma, male WT mice): 6.48 ng/mL | Cmax/Cmin ratio ([5]; 0.002% in diet, pons/cerebellum): 2.1 | 0.002%/0.00067% AUC(0–24 h) ratio ([5]; plasma): 3.5 | 0.002%/0.00067% AUC(0–24 h) ratio ([5]; pons/cerebellum): 3.5 | deficit in shape episodic memory (THY-Tau22 mice; 0.00067% in diet, 4 months, THY-Tau22 mice, confirmatory study, Fig. 2C): no effect | deficit in spatial episodic memory (THY-Tau22 mice; 0.00067% in diet, 4 months, THY-Tau22 mice, confirmatory study, Fig. 2D): reduced the deficit | recognition index, shape episodic memory (THY-Tau22 mice; 0.002% in diet, THY-Tau22 mice, P = .0010): 64 ± 2% | recognition index, spatial episodic memory (THY-Tau22 mice; 0.002% in diet, THY-Tau22 mice, P = .0153): 58 ± 3% | procognitive effect on shape episodic memory after treatment washout (THY-Tau22 mice; 0.002% in diet, after 1 week of washout, Fig. 2C): still persisted | procognitive effect on spatial episodic memory after treatment washout (THY-Tau22 mice; 0.002% in diet, after 2 weeks of washout, Fig. 2D): still persisted | recognition index, shape episodic memory (THY-Tau22 mice; 0.02% in diet, THY-Tau22 mice, P = .0104): 61 ± 3% | recognition index, spatial episodic memory (THY-Tau22 mice; 0.02% in diet, THY-Tau22 mice, P = .0002): 60 ± 2% | cognitive deficits in THY-Tau22 mice (THY-Tau22 mice; administered during 4 or 6 months starting at the age of 2 months): prevented cognitive deficits | change in number of NFTs (neurofibrillary tangles; 0.002% in diet, cortex, P = .0001): −48% | change in number of NFTs (neurofibrillary tangles; 0.002% in diet, hippocampus, P < .0001): −25% | change in number of NFTs (neurofibrillary tangles; 0.02% in diet, amygdala, P = .0065): −31% | change in number of NFTs (neurofibrillary tangles; 0.02% in diet, cortex, P = .0019): −41% | change in number of NFTs (neurofibrillary tangles; 0.02% in diet, hippocampus, P = .0006): −22% | change in expression of MIP-1α (MIP-1α; 0.0002% in diet, THY-Tau22, P = .0087): −35% | change in expression of MIP-1α (MIP-1α; 0.002% in diet, THY-Tau22, P = .0184): −36% | expression of GFAP (GFAP): no effect | memory deficits in APPxPS1 transgenic mice (APPxPS1 transgenic mice): decreased memory deficits
